Results from ChEMBL document CHEMBL3217724, “Synthesis and evaluation of a series of benzothiophene acrylonitrile analogs as anticancer agents” (Medchemcomm, 2013).

Assays:
Assay type in all cases: functional
[1] = Growth inhibition of human OVCAR8 cells; conditions: OVCAR-8
Method in brief: (§1)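 NCI 60-human-cancer-cell-line panel, five-dose screen after a preliminary screen. GI50 is the molar concentration giving 50% growth inhibition.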

[2] = Growth inhibition of human OVCAR4 cells; conditions: OVCAR-4; method in brief: as §1
[3] = test system: IGROV-1; assay: Growth inhibition of human IGROV1 cells; method in brief: as §1
[4] = Growth inhibition of human OVCAR3 cells; conditions: OVCAR-3; method in brief: as §1
[5] = Growth inhibition of human UACC257 cells; conditions: UACC-257
Method in brief: (§2)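 NCI 60-cell-line panel, five-dose screen; GI50 is the molar concentration giving 50% growth inhibition.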

[6] = Growth inhibition of human UACC62 cells; conditions: UACC-62; method in brief: as §2
[7] = test system: SK-MEL-5; assay: Growth inhibition of human SK-MEL-5 cells; method in brief: as §1
[8] = test system: SK-MEL-2; assay: Growth inhibition of human SK-MEL-2 cells; method in brief: as §1
[9] = test system: SK-MEL-28; assay: Growth inhibition of human SK-MEL-28 cells; method in brief: as §1
[10] = test system: M14; assay: Growth inhibition of human M14 cells; method in brief: as §1
[11] = test system: MDA-MB-435; assay: Growth inhibition of human MDA-MB-435 cells; method in brief: as §1
[12] = test system: Malme-3M; assay: Growth inhibition of human MALME-3M cells; method in brief: as §1
[13] = test system: U-251; assay: Growth inhibition of human U251 cells; method in brief: as §2
[14] = Growth inhibition of human LOXIMVI cells; conditions: LOX IMVI; method in brief: as §1
[15] = test system: SNB-75; assay: Growth inhibition of human SNB75 cells; method in brief: as §2
[16] = test system: SNB-19; assay: Growth inhibition of human SNB19 cells; method in brief: as §2
[17] = Growth inhibition of human SF539 cells; conditions: SF-539; method in brief: as §1
[18] = Growth inhibition of human SF295 cells; conditions: SF-295; method in brief: as §1
[19] = test system: SW-620; assay: Growth inhibition of human SW620 cells; method in brief: as §2
[20] = test system: SF-268; assay: Growth inhibition of human SF268 cells; method in brief: as §1
[21] = test system: HT-29; assay: Growth inhibition of human HT-29 cells; method in brief: as §1
[22] = test system: KM12; assay: Growth inhibition of human KM12 cells; method in brief: as §1
[23] = Growth inhibition of human HCT15 cells; conditions: HCT-15; method in brief: as §1
[24] = Growth inhibition of human HCC2998 cells; conditions: HCC 2998; method in brief: as §1
[25] = test system: HCT-116; assay: Growth inhibition of human HCT116 cells; method in brief: as §1
[26] = test system: COLO 205; assay: Growth inhibition of human COLO205 cells; method in brief: as §1
[27] = test system: NCI-H460; assay: Growth inhibition of human NCI-H460 cells; method in brief: as §1
[28] = test system: NCI-H522; assay: Growth inhibition of human NCI-H522 cells; method in brief: as §1
[29] = test system: NCI-H322M; assay: Growth inhibition of human NCI-H322M cells; method in brief: as §1
[30] = test system: NCI-H226; assay: Growth inhibition of human NCI-H226 cells; method in brief: as §1
[31] = test system: NCI-H23; assay: Growth inhibition of human NCI-H23 cells; method in brief: as §1
[32] = Growth inhibition of human HOP92 cells; conditions: HOP-92; method in brief: as §1
[33] = Growth inhibition of human EKVX cells; method in brief: as §1
[34] = test system: HOP-62; assay: Growth inhibition of human HOP62 cells; method in brief: as §1
[35] = test system: SR; assay: Growth inhibition of human SR cells; method in brief: as §2
[36] = test system: A549; assay: Growth inhibition of human A549 cells; method in brief: as §1
[37] = test system: RPMI-8226; assay: Growth inhibition of human RPMI8226 cells; method in brief: as §1
[38] = test system: K562; assay: Growth inhibition of human K562 cells; method in brief: as §1
[39] = Growth inhibition of human MOLT4 cells; conditions: MOLT-4; method in brief: as §1
[40] = test system: HL-60(TB); assay: Growth inhibition of human HL-60(TB) cells; method in brief: as §1
[41] = test system: CCRF-CEM; assay: Growth inhibition of human CCRF-CEM cells; method in brief: as §1
[42] = test system: T47D; assay: Growth inhibition of human T47D cells; method in brief: as §2
[43] = Growth inhibition of human Hs578T cells; conditions: Hs-578T; method in brief: as §1
[44] = Growth inhibition of human BT549 cells; conditions: BT-549; method in brief: as §1
[45] = test system: MDA-MB-231; assay: Growth inhibition of human MDA-MB-231 cells; method in brief: as §1
[46] = test system: DU-145; assay: Growth inhibition of human DU145 cells; method in brief: as §1
[47] = test system: MCF7; assay: Growth inhibition of human MCF7 cells; method in brief: as §1
[48] = Growth inhibition of human UO31 cells; conditions: UO-31; method in brief: as §2
[49] = test system: PC-3; assay: Growth inhibition of human PC3 cells; method in brief: as §1
[50] = test system: TK-10; assay: Growth inhibition of human TK10 cells; method in brief: as §2
[51] = Growth inhibition of human RXF393 cells; conditions: RXF 393; method in brief: as §1
[52] = test system: SN12C; assay: Growth inhibition of human SN12C cells; method in brief: as §2
[53] = test system: ACHN; assay: Growth inhibition of human ACHN cells; method in brief: as §1
[54] = test system: CAKI-1; assay: Growth inhibition of human Caki1 cells; method in brief: as §1
[55] = test system: A498; assay: Growth inhibition of human A498 cells; method in brief: as §1
[56] = test system: SK-OV-3; assay: Growth inhibition of human SKOV3 cells; method in brief: as §2
[57] = test system: 786-0; assay: Growth inhibition of human 786-0 cells; method in brief: as §1
[58] = Growth inhibition of human NCI-ADR-RES cells; method in brief: as §1
[59] = Growth inhibition of human OVCAR5 cells; conditions: OVCAR-5; method in brief: as §1

**Q.** Which GI50 [1] does the source give for `COc1ccc(/C(C#N)=C/c2cc3ccccc3s2)cc1OC` here?
**A.** 25.1 nM

**Q.** What about the GI50 [2] of the same compound?
**A.** > 100 nM

**Q.** And the GI50 [3]?
**A.** 61.8 nM

**Q.** And the GI50 [4]?
**A.** 22 nM

**Q.** And the GI50 [5]?
**A.** > 100 nM

**Q.** And the GI50 [6]?
**A.** 45.9 nM

**Q.** What about the GI50 [7] of the same compound?
**A.** 21 nM

**Q.** What about the GI50 [8] of the same compound?
**A.** > 100 nM

**Q.** And the GI50 [9]?
**A.** > 100 nM

**Q.** What about the GI50 [10] of the same compound?
**A.** 61.1 nM

**Q.** What about the GI50 [11] of the same compound?
**A.** 10 nM

**Q.** What about the GI50 [12] of the same compound?
**A.** > 100 nM

**Q.** And the GI50 [13]?
**A.** 64 nM

**Q.** And the GI50 [14]?
**A.** 60.7 nM

**Q.** And the GI50 [15]?
**A.** 13.7 nM

**Q.** And the GI50 [16]?
**A.** 44.4 nM

**Q.** What about the GI50 [17] of the same compound?
**A.** 10.6 nM

**Q.** And the GI50 [18]?
**A.** 10 nM

**Q.** And the GI50 [19]?
**A.** 24.2 nM

**Q.** And the GI50 [20]?
**A.** 45.2 nM

**Q.** What about the GI50 [21] of the same compound?
**A.** 31.8 nM

**Q.** And the GI50 [22]?
**A.** 10 nM

**Q.** What about the GI50 [23] of the same compound?
**A.** 48.2 nM

**Q.** And the GI50 [24]?
**A.** 66.5 nM

**Q.** And the GI50 [25]?
**A.** 41.1 nM

**Q.** And the GI50 [26]?
**A.** 36.1 nM

**Q.** And the GI50 [27]?
**A.** 35.4 nM

**Q.** And the GI50 [28]?
**A.** 10 nM

**Q.** What about the GI50 [29] of the same compound?
**A.** 31.5 nM

**Q.** What about the GI50 [30] of the same compound?
**A.** > 100 nM

**Q.** And the GI50 [31]?
**A.** 57.9 nM

**Q.** And the GI50 [32]?
**A.** > 100 nM

**Q.** What about the GI50 [33] of the same compound?
**A.** 90.8 nM

**Q.** And the GI50 [34]?
**A.** 47 nM

**Q.** And the GI50 [35]?
**A.** 10 nM

**Q.** What about the GI50 [36] of the same compound?
**A.** 70 nM

**Q.** What about the GI50 [37] of the same compound?
**A.** 29.8 nM

**Q.** And the GI50 [38]?
**A.** 35.4 nM

**Q.** What about the GI50 [39] of the same compound?
**A.** 53.5 nM

**Q.** What about the GI50 [40] of the same compound?
**A.** 22.2 nM

**Q.** What about the GI50 [41] of the same compound?
**A.** 28.6 nM

**Q.** And the GI50 [42]?
**A.** > 100 nM

**Q.** And the GI50 [43]?
**A.** 30 nM

**Q.** What about the GI50 [44] of the same compound?
**A.** 28.3 nM

**Q.** And the GI50 [45]?
**A.** 26.9 nM

**Q.** What about the GI50 [46] of the same compound?
**A.** 36.6 nM

**Q.** And the GI50 [47]?
**A.** 47.8 nM

**Q.** What about the GI50 [48] of the same compound?
**A.** 18.7 nM

**Q.** And the GI50 [49]?
**A.** 29.7 nM

**Q.** And the GI50 [50]?
**A.** 45.2 nM

**Q.** And the GI50 [51]?
**A.** 90.9 nM

**Q.** What about the GI50 [52] of the same compound?
**A.** 13.6 nM

**Q.** And the GI50 [53]?
**A.** 85.4 nM

**Q.** And the GI50 [54]?
**A.** 82.7 nM

**Q.** And the GI50 [55]?
**A.** 26.6 nM

**Q.** And the GI50 [56]?
**A.** 63.4 nM

**Q.** What about the GI50 [57] of the same compound?
**A.** 33.7 nM

**Q.** And the GI50 [58]?
**A.** 10.5 nM

**Q.** What about the GI50 [59] of the same compound?
**A.** 50 nM
